Runt-CBFb FRET – inhibitors of RUNX1 Runt–CBFb binding, primary screen, biochemical, FRET, Cerulean-Runt, Venus-CBFb, uHTS; Runt-related transcription factor 1 (Homo sapiens) + Core-binding factor subunit beta …; actives 0.46% (n = 220,000); AID 1496, 2009; inhibition, % at 20 µM; Cerulean-Runt/Venus-CBFb FRET ratio 530/480, 1 h;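 active means inhibition over about 50% at 20 µM in the single-dose screen, limit read from the data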
Target sequence (Q01196 whole entry, looked up): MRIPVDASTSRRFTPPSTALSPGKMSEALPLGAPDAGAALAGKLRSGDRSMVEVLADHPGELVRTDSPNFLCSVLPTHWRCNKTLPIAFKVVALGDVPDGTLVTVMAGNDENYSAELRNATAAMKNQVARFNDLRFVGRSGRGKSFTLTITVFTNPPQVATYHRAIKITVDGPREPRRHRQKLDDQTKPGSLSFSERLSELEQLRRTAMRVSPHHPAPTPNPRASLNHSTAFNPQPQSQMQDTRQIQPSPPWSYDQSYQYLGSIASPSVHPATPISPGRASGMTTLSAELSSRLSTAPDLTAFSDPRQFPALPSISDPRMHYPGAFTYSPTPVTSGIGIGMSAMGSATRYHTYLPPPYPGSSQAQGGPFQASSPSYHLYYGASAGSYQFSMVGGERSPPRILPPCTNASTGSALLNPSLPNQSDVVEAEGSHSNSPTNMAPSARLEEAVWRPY
Target sequence (Q13951 whole entry, looked up): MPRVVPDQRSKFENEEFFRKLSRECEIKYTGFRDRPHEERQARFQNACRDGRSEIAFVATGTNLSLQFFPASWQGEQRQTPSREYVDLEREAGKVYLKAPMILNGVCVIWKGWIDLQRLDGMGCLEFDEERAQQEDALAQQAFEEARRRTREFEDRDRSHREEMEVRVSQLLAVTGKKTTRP
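test system = Cerulean-tagged RUNX1 Runt domain (FRET donor) fusion protein | reagent = Venus-CBFb binding partner, 100 nM | incubation = protein complex preformed 1 h, compound exposure 1 h, room temperature, dark | detection = FRET fluorescence | read-out basis = loss of energy transfer signal | controls = 5 µM unlabeled CBFb as full-inhibition high control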
Hck-Nef inh – inhibitors of Nef-activated human Hck kinase, primary screen, biochemical, Z-Lyte FRET, 384-well, Hck-YEEI; Tyrosine-protein kinase HCK (Homo sapiens), P08631; Recombinant Hck-YEEI plus Nef, Z-Lyte FRET kinase assay; actives 0.68% (n = 220,000); AID 463187, 2010; inhibition, % at 20 µM;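 active means Hck-Nef kinase inhibition above about 50%, limit read from the data; inactive means inhibition below that limit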
Tb hexokinase – Trypanosoma brucei hexokinase 1 inhibitors, primary screen, biochemical, G6PDH-coupled NADH absorbance, MLSCN library | recombinant TbHK1, G6PDH-coupled NADH A340 | actives 0.11% (n = 220,000) | inhibition, % at 10 µM | AID 1430, 2008;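 active means inhibition of 50% or more in the single-dose primary screen; inactive means inhibition below 50%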
Runt-SMMHC FRET – inhibitors of RUNX1 Runt–CBFb-SMMHC binding, primary screen, biochemical, FRET, Cerulean-Runt, Venus-CBFb-SMMHC, uHTS; Runt-related transcription factor 1 (Homo sapiens) + Core-binding factor subunit beta …; AID 1434, 2008; inhibition, % at 20 µM; Cerulean-Runt/Venus-CBFb-SMMHC FRET ratio 530/480, 1 h; actives 0.74% (n = 220,000);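 active means mean inhibition across duplicate retests at 20 µM reaching about 50%, limit read from the data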;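 further: inhibitors lower the FRET ratio by blocking Runt binding to CBFb-SMMHC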
RanGTP-Imp inh – inhibitors of RanGTP-importin-beta interaction, primary screen, biochemical, FRET, CFP-Ran, YFP-importin-beta, homogeneous | Ran GTPase (GTP-bound) - importin-beta complex | cell-free CFP-Ran/YFP-importin-beta FRET ratio | inhibition, % (no concentration beside the values) | actives 1.1% (n = 300,000) | AID 2216, 2009;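 active means more than half of the replicate wells show a fall in the fluorescence ratio signal beyond about 16%, limit read from the data, passing the limit was not always enough; inconclusive means exactly half of the replicate wells pass the set limit; inactive means fewer than half of replicates pass the limit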
A number is an active result. The list is not random: actives were taken first. Their share in the collection is about 1.9%.

How did COc1cccc2[nH]c3ccccc3c(=O)c12 do in these assays?
RanGTP-Imp inh: 126.6

What do the screens show for `Cc1cc(Nc2c(C)n(C)n(-c3ccccc3)c2=O)n2c(nc3cc(F)c(F)cc32)c1C#N`?
Runt-CBFb FRET: inactive; Hck-Nef inh: inactive; Tb hexokinase: inactive; Runt-SMMHC FRET: inactive; RanGTP-Imp inh: 96.3

What do the screens show for `NC(=Nc1ccc(Br)cc1)c1ccccc1`?
RanGTP-Imp inh: inactive

How did O=C(O)CCNc1nc(-c2ccccc2)c2cc(Br)ccc2n1 do in these assays?
RanGTP-Imp inh: 20

Results for N#CCc1nc(-c2cc3ccccc3oc2=O)cs1 ?
Runt-CBFb FRET: inactive; Hck-Nef inh: inactive; Tb hexokinase: inactive; Runt-SMMHC FRET: inactive; RanGTP-Imp inh: 177

Results for O=C(O)CCCC(=O)NNc1nc(-c2ccccc2)c2cc(Cl)ccc2n1 ?
RanGTP-Imp inh: inactive

Results for CCCNC(=S)N1CCC(NC(=O)Nc2ccc(C)cc2)CC1 ?
Runt-CBFb FRET: inactive; Hck-Nef inh: inactive; Tb hexokinase: inactive; Runt-SMMHC FRET: inactive; RanGTP-Imp inh: inactive

What do the screens show for `CCN(CC)c1ccc(/C=C(\C#N)C(N)=S)cc1`?
Runt-CBFb FRET: inactive; Hck-Nef inh: inactive; Tb hexokinase: inactive; Runt-SMMHC FRET: inactive; RanGTP-Imp inh: inactive

What do the screens show for `O=C(c1ccncc1)N1CCN(S(=O)(=O)c2ccc(F)cc2)CC1`?
RanGTP-Imp inh: inactive

How did COc1ccc(CCn2c(=N)c(C(=O)NCCN3CCOCC3)cc3c(=O)n4ccccc4nc32)cc1OC do in these assays?
RanGTP-Imp inh: inactive

Results for Cc1cc(/C=C2\SC(=S)NC2=O)c(C)n1-c1cccc(O)c1 ?
Runt-CBFb FRET: inactive; Hck-Nef inh: 65; Tb hexokinase: inactive; Runt-SMMHC FRET: inactive; RanGTP-Imp inh: 20

Results for Cc1ccc2[nH]cc(CCNC(=O)C3CCCO3)c2c1 (centres undefined) ?
RanGTP-Imp inh: inactive

How did CCn1c(SCC(=O)Nc2nncs2)nnc1C(C)NC(=O)c1ccccc1Br (centres undefined) do in these assays?
RanGTP-Imp inh: inactive

How did CN1CCN(c2nc3ccccn3c(=O)c2/C=C(\C#N)S(=O)(=O)c2ccc(Cl)cc2)CC1 do in these assays?
Runt-CBFb FRET: inactive; Hck-Nef inh: inactive; Tb hexokinase: inactive; Runt-SMMHC FRET: inactive; RanGTP-Imp inh: 96.7

Results for COc1ccccc1/C=C/C=C1\Oc2c(ccc(O)c2CN2CCN(CCO)CC2)C1=O ?
Runt-CBFb FRET: inactive; Hck-Nef inh: inactive; Tb hexokinase: inactive; Runt-SMMHC FRET: inactive; RanGTP-Imp inh: inactive

How did Cc1ccc(C2=CC(c3ccccc3)n3ncnc3N2)cc1 (centres undefined) do in these assays?
RanGTP-Imp inh: inactive

How did COc1ccc(C2C(C#N)=C(N)OC3=C2C(=O)CC(C)(C)C3)cc1OC (centres undefined) do in these assays?
Runt-CBFb FRET: inactive; Hck-Nef inh: inactive; Tb hexokinase: inactive; Runt-SMMHC FRET: inactive; RanGTP-Imp inh: inactive

How did CC(C)NC(=S)n1cc(C(=O)c2cc(Cl)cc(Cl)c2O)cn1 do in these assays?
RanGTP-Imp inh: 21.4

What do the screens show for `CCCCn1c(=O)nc2n(-c3ccccc3)c3ccccc3cc-2c1=O`?
Runt-CBFb FRET: inactive; Hck-Nef inh: inactive; Tb hexokinase: inactive; Runt-SMMHC FRET: 60; RanGTP-Imp inh: 142

How did Cc1ccc(S(=O)(=O)NCCC(=O)Oc2ccc3ccc(=O)oc3c2)cc1 do in these assays?
Runt-CBFb FRET: inactive; Hck-Nef inh: 93; Tb hexokinase: inactive; Runt-SMMHC FRET: 56; RanGTP-Imp inh: inactive

How did O=C(NCCSCc1c(F)cccc1Cl)c1ccc(CN2CCOCC2)cc1 do in these assays?
Runt-CBFb FRET: inactive; Hck-Nef inh: inactive; Tb hexokinase: inactive; Runt-SMMHC FRET: inactive; RanGTP-Imp inh: inconclusive

How did OCCC1CN(Cc2c(F)cccc2Cl)CCN1C1CCCCC1 (centres undefined) do in these assays?
Runt-CBFb FRET: inactive; Hck-Nef inh: inactive; Tb hexokinase: inactive; Runt-SMMHC FRET: inactive; RanGTP-Imp inh: inactive

What do the screens show for `CCOc1ccc(CNC(c2ccccc2)c2ccccc2)cc1`?
RanGTP-Imp inh: 33

Results for CCOC(=O)c1c(/N=C/N(C)C)sc(/C=N/Nc2ccccc2)c1-c1ccccc1Cl ?
Runt-CBFb FRET: inactive; Hck-Nef inh: inactive; Tb hexokinase: inactive; Runt-SMMHC FRET: inactive; RanGTP-Imp inh: inactive

Results for Cc1cccn2c(=O)c(/C=C(\C#N)S(=O)(=O)c3ccccc3)c(Oc3ccc(Cl)cc3)nc12 ?
Runt-CBFb FRET: inactive; Hck-Nef inh: inactive; Tb hexokinase: inactive; Runt-SMMHC FRET: inactive; RanGTP-Imp inh: 26.9

How did CCOc1ccc(-c2cc(CCCC(=O)Nc3cccc(OC)c3)no2)cc1 do in these assays?
Runt-CBFb FRET: inactive; Hck-Nef inh: inactive; Tb hexokinase: inactive; Runt-SMMHC FRET: inactive; RanGTP-Imp inh: 26.6

Results for CCc1ccc(-c2cc(C(F)(F)F)n3nc(C(=O)Nc4c(C)nn(Cc5ccc(F)cc5)c4C)cc3n2)s1 ?
Runt-CBFb FRET: inactive; Hck-Nef inh: inactive; Tb hexokinase: inactive; Runt-SMMHC FRET: inactive; RanGTP-Imp inh: 58.4

Results for Cc1ccc(C(=O)Nc2ncc(C)s2)o1 ?
Runt-CBFb FRET: inactive; Hck-Nef inh: inactive; Tb hexokinase: inactive; Runt-SMMHC FRET: inactive; RanGTP-Imp inh: inactive

How did Cc1cc(C)c(C(=O)NNC(=O)c2cccnc2)c(C)c1 do in these assays?
RanGTP-Imp inh: inactive

Results for COCCn1c(=O)[nH]c2cc(C(=O)Nc3cccc(C(C)=O)c3)ccc2c1=O ?
RanGTP-Imp inh: inactive

How did COc1ccc(-n2c(NC(=O)c3ccc(Br)o3)c(C#N)c3nc4ccccc4nc32)cc1 do in these assays?
Runt-CBFb FRET: 88; Hck-Nef inh: inactive; Tb hexokinase: inactive; Runt-SMMHC FRET: inactive; RanGTP-Imp inh: 155

Results for C=C1c2cc(C)c(C)cc2NC(=O)N1c1ccccc1 ?
Runt-CBFb FRET: inactive; Hck-Nef inh: inactive; Tb hexokinase: inactive; Runt-SMMHC FRET: 60; RanGTP-Imp inh: inactive

What do the screens show for `CN(C)Cc1c(O)ccc2c(-c3ccccc3)cc(=O)oc12`?
Runt-CBFb FRET: inactive; Hck-Nef inh: inactive; Tb hexokinase: inactive; Runt-SMMHC FRET: inactive; RanGTP-Imp inh: inactive

How did CC1(C)CC(=O)C=C(Nc2cccc(O)c2)C1 do in these assays?
Runt-CBFb FRET: inactive; Hck-Nef inh: inactive; Tb hexokinase: inactive; Runt-SMMHC FRET: inactive; RanGTP-Imp inh: 45

Results for COc1cc2oc(-c3ccc(O)cc3)cc(=O)c2c(OC)c1O ?
Runt-CBFb FRET: inactive; Hck-Nef inh: inactive; Tb hexokinase: inactive; Runt-SMMHC FRET: inactive; RanGTP-Imp inh: inactive

How did CCOC(=O)N1CCN(C(=O)/C=C/c2ccc([N+](=O)[O-])cc2)CC1 do in these assays?
Runt-CBFb FRET: inactive; Hck-Nef inh: inactive; Tb hexokinase: inactive; Runt-SMMHC FRET: inactive; RanGTP-Imp inh: inactive

Screening results (PubChem)
